Published values from different studies.

CCc1cc(OC)c2nccc(N3CCc4c(cc(Cn5ccnc5)cc4-c4cn(C)nc4C(F)(F)F)C3=O)c2c1 — Vd (male CD-1 mouse, plasma; intravenous, 3 mg/kg): 0.7 L/kg
COc1nc(-c2cc(C)c(N[C@@H](C)c3c(F)cc(F)cc3F)nn2)ccc1-n1cnc(C)c1 — Vd (male CD-1 mouse, plasma; intravenous, 1 mg/kg, single dose): 1.52 L/kg
COc1ccc(C(O)COc2ccc(-c3csc(-c4ccc(OCC(O)c5ccc(OC)c(OC)c5)cc4)n3)cc2)cc1OC (stereo not shown) — Vd (C57BL/6 mouse, plasma; intravenous, 3 mg/kg): 1.5 L/kg
CCc1cc(C(=O)NC)c2nccc(N3CCc4c(cc(Cn5ccnc5)cc4-c4cn(C)nc4C(F)(F)F)C3=O)c2c1 — Vd (male CD-1 mouse, plasma; intravenous, 3 mg/kg): 0.4 L/kg
CC(C)(C)c1ccc(O)c(CN(Cc2cc(C(C)(C)C)ccc2O)C2CCC(NC(N)=O)CC2)c1 (stereo not shown) — Vd (male C57BL/6 mouse, plasma; intraperitoneal, 25 mg/kg, single dose): 5.6 L
CN1CCC(c2ccccc2CC(C)(C)Nc2nc(N3CCOCC3)nc(-n3c(C(F)F)nc4ccccc43)n2)CC1 — Vd (mouse, plasma; intravenous, 10 mg/kg, single dose): 5.61 L/kg
Cc1ccc2cncc(N3CCc4c(cc(Cn5ccnc5)cc4-c4cn(C)nc4C(F)(F)F)C3=O)c2c1 — Vd (male CD-1 mouse, plasma; intravenous, 3 mg/kg): 0.8 L/kg
CC[C@H](C)[C@@H]1NC(=O)[C@@](C)(NC(=O)[C@H](CCCNC(=N)N)NC(=O)[C@H](CC(C)C)NC(=O)[C@@H](NC(=O)[C@H](CCC(N)=O)NC(=O)[C@H](CC(C)C)NC(C)=O)[C@@H](C)O)CCCC=CCCC[C@@](C)(C(=O)N[C@@H](CC(C)C)C(=O)N[C@@H](Cc2ccc3ccccc3c2)C(N)=O)NC(=O)[C@H](CCCNC(=N)N)NC(=O)[C@H](CCC(N)=O)NC1=O — Vd (male BALB/c mouse, plasma; intravenous, 10 mg/kg): 0.0788 L/kg
CNCCN(C)c1cc(C#N)cc(CCc2cc(C)cc(N)n2)c1 — Vd (male BALB/c mouse, plasma; intravenous, 2 mg/kg): 14.8 L/kg
CN1CCN(CC2CCN(c3nccc4[nH]c(-c5cc(F)cc(F)c5)nc34)CC2)CC1 — Vd (BALB/c mouse, blood; intravenous, 2 mg/kg): 37 L/kg
